Experimental data published in ChEMBL document CHEMBL1138521, “Discovery of 4-(5-(4-chlorophenyl)-2-methyl-3-propionyl-1H-pyrrol-1-yl)benzenesulfonamide (A-867744) as a novel positive allosteric modulator of the alpha7 nicotinic acetylcholine receptor” (J Med Chem, 2009).
Values belong to the compound of their own block, whether it stands above or below them. Active and inactive are the calls of the source. The rule behind the calls is not given here.

Columns and labels:
[1] = biological target: T1, Neuronal acetylcholine receptor subunit alpha-7 (Homo sapiens, UniProt P36544); experiment: Allosteric modulator activity at alpha7 nAChR in human IMR32 cells assessed as stimulation of agonist-induced intracellular calcium level by FLIPR assay; assay type: functional, cell-based, IMR-32
T1 sequence (P36544 whole entry): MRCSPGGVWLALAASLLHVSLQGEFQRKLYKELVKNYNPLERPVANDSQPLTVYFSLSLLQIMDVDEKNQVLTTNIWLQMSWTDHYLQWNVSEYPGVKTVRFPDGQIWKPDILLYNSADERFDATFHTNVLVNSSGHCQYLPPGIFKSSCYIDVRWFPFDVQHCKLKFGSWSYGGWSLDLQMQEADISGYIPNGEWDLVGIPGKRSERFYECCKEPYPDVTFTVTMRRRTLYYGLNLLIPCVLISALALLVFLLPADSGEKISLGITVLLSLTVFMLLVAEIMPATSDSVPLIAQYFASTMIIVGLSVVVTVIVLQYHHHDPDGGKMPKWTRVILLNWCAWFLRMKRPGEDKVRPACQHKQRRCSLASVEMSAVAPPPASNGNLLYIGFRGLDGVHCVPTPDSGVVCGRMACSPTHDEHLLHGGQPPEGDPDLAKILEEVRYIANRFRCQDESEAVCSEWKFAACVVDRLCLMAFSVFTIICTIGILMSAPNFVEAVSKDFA
Summary of the method: (§1)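 IMR-32 human neuroblastoma cells (endogenous α7) on poly-D-lysine plates, loaded with calcium-4 no-wash dye in NMDG buffer (10 mM HEPES pH 7.4, 10 mM CaCl2) 1 h at 25 °C. Peak fluorescence over baseline, normalized to maximum; EC50 from 2–5 experiments in duplicate.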

[2] = biological target: T1, Neuronal acetylcholine receptor subunit alpha-7; experiment: Allosteric modulator activity at alpha7 nAChR in human IMR32 cells assessed as stimulation of agonist-induced intracellular calcium level by FLIPR assay relative to 1-(5-chloro-2,4-dimethoxyphenyl)-3-(5-methylisoxazol-3-yl)urea; assay type: functional, cell-based; settings: IMR-32; summary of the method: as §1
[3] = Metabolic stability in rat liver microsomes assessed as compound remaining after 30 mins; assay type: ADME, Microsome; settings: read-out: Stability
Summary of the method: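 Microsomes prewarmed 10 min at 37 °C; reaction started with compound (1 µM final) and NADPH (1 mM final) at 0.5 mg/mL protein, in triplicate. Sampled at 0, 10, 20 and 30 min; stopped with acetonitrile/methanol containing warfarin internal standard; centrifuged supernatant analysed by HPLC-MS.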

[4] = Cmax in monkey at 1 umol/kg, po; assay type: ADME, organism-based, Macaca mulatta; parameters: dose 1 umol/kg, route oral; settings: rhesus monkey, in vivo
[5] = Half life in dog at 0.5 umol/kg, iv; assay type: ADME, organism-based, Canis lupus familiaris; settings: in vivo
[6] = Volume of distribution at steady state in rat at 2 umol/kg, iv; assay type: ADME, organism-based; settings: in vivo, read-out: Vdss
Brain [7] = experiment: Drug level in brain of DBA/2 mouse model of sensory gating deficits at 10 umol/kg, ip; assay type: functional, tissue-based
Summary of the method: (§2)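 DBA/2 mice dosed ip at 0.1, 1.0 or 10.0 µmol/kg in vehicle of 5% DMSO and 5% Solutol in PBS; brain concentration reported in ng/g.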

[8] = biological target: Neuronal acetylcholine receptor; alpha4/beta2 (Homo sapiens) (UniProt P17787+P43681); experiment: Activity at human recombinant alpha4beta2 nAChR expressed in HEK293 cells assessed as potentiation of nicotine-evoked calcium transients up to 30 uM; assay type: cell-based
Oocyte [9] = experiment: Modulator activity at alpha7 nAChR in Xenopus laevis oocytes cells assessed as enhancement of acetylcholine-evoked electric currents at -60 mV by two-electrode voltage clamp technique; assay type: cell-based
Summary of the method: (§3)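 Xenopus oocytes, collagenase-defolliculated, injected with ~20–25 ng α7 nAChR cRNA, kept at 18 °C and used 2–7 days later. Two-electrode voltage clamp at −60 mV, room temperature, in Ba2+-OR2 with 0.5 µM atropine. Modulator applied ≥60 s before 1 s application of 100 µM ACh. Apparent peak current expressed as percent of 100 µM ACh response; sigmoidal variable-slope fit.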

[10] = Plasma clearance in dog at 0.5 umol/kg, iv; assay type: ADME, organism-based, Canis lupus familiaris
[11] = Plasma clearance in monkey at 0.5 umol/kg, iv; assay type: ADME, organism-based, Macaca mulatta; settings: rhesus monkey
[12] = biological target: Neuronal acetylcholine receptor; alpha3/beta4 (Homo sapiens) (UniProt P30926+P32297); experiment: Activity at human recombinant alpha3beta4 nAChR expressed in HEK293 cells assessed as potentiation of nicotine-evoked calcium transients up to 30 uM; assay type: cell-based
[13] = Half life in rat at 2 umol/kg, iv; assay type: ADME, organism-based; settings: in vivo
[14] = Oral bioavailability in monkey at 1 umol/kg; assay type: ADME, organism-based, Macaca mulatta; settings: rhesus monkey, in vivo
Brain [15] = experiment: Drug level in brain of DBA/2 mouse model of sensory gating deficits at 1 umol/kg, ip; assay type: functional, tissue-based; summary of the method: as §2
[16] = biological target: Neuronal acetylcholine receptor subunit alpha-7 (Rattus norvegicus) (UniProt Q05941); experiment: Modulator activity at alpha7 nAChR in rat neonatal cortical neurons assessed as enhancement of (R)-4-chloro-N-(quinuclidin-8-yl)benzamide-induced calcium flux response at 5 uM by FLIPR assay
Chain of Neuronal acetylcholine receptor subunit alpha-7 (Rattus norvegicus) (Q05941 whole entry): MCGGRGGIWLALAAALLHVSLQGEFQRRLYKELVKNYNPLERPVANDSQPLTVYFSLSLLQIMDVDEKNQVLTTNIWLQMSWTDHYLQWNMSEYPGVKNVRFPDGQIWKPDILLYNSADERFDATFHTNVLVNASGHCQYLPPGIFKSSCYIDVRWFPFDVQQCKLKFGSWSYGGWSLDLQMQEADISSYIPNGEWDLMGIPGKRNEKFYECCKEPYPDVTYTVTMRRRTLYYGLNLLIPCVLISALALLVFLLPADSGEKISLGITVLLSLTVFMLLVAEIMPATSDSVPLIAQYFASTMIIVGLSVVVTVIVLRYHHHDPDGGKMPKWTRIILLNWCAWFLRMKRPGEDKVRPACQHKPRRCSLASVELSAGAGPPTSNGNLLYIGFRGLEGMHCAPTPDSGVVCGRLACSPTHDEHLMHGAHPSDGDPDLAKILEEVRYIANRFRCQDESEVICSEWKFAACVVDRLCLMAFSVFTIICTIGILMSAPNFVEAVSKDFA
Summary of the method: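 Primary neonatal rat cortical neurons cultured on poly-D-lysine plates (10000 cells/well), assayed 3 days after plating. Calcium-3 dye in HBSS with 20 mM HEPES. After 10 s baseline, modulator added for 3–5 min, then agonist. Peak fluorescence increase over baseline in RFU, normalized to maximal value.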

[17] = Volume of distribution at steady state in monkey at 0.5 umol/kg, iv; assay type: ADME, organism-based, Macaca mulatta; settings: rhesus monkey, in vivo, read-out: Vdss
Oocyte [18] = experiment: Modulator activity at alpha7 nAChR in Xenopus laevis oocytes cells assessed as activation of electric currents at 0.1 nM to 10 uM at -60 mV by two-electrode voltage clamp technique; assay type: cell-based; summary of the method: as §3
[19] = Cmax in rat at 2 umol/kg, po; assay type: ADME, organism-based; parameters: dose 2 umol/kg, route oral; settings: in vivo
[20] = Volume of distribution at steady state in dog at 0.5 umol/kg, iv; assay type: ADME, organism-based, Canis lupus familiaris; settings: in vivo, read-out: Vdss
[21] = Oral bioavailability in rat at 2 umol/kg; assay type: ADME, organism-based; settings: in vivo
[22] = Cmax in dog at 1 umol/kg, po; assay type: ADME, organism-based, Canis lupus familiaris; parameters: dose 1 umol/kg, route oral; settings: in vivo
Rattus norvegicus [23] = experiment: Plasma concentration Sprague-Dawley rat at 10 mg/kg; assay type: ADME, organism-based; parameters: dose 10 mg/kg; settings: in vivo
Summary of the method: (§4)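 Anesthetized rat cardiovascular assay at 3, 10 and 30 mg/kg, with plasma concentrations measured alongside mean arterial pressure, heart rate, contractility and peripheral vascular resistance.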

Oocyte [24] = experiment: Modulator activity at alpha7 nAChR in Xenopus laevis oocytes cells assessed as decay of acetylcholine-evoked electric current response at -60 mV by two-electrode voltage clamp technique; assay type: cell-based; summary of the method: as §3
[25] = Plasma clearance in rat at 2 umol/kg, iv; assay type: ADME, organism-based
Rattus norvegicus [26] = experiment: Plasma concentration Sprague-Dawley rat at 3 mg/kg; assay type: ADME, organism-based; parameters: dose 3 mg/kg; settings: in vivo; summary of the method: as §4
Brain [27] = experiment: Drug level in brain of DBA/2 mouse model of sensory gating deficits at 0.1 umol/kg, ip; assay type: functional, tissue-based; summary of the method: as §2
Mus musculus = experiment: Improvement in gating deficits in DBA/2 mouse model of sensory gating deficits assessed as reduction in ratio of response to test stimulus relative to preceding response to conditioning stimulus at 0.1 to 10 umol/kg, ip by paired auditory stimulus paradigm assay; assay type: functional, organism-based
Summary of the method: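 DBA/2 mice (16–20 g) implanted with hippocampal CA3 EEG electrodes under ketamine/xylazine/acepromazine, ≥4 days recovery. Dosed ip in 5% DMSO/5% Solutol in PBS immediately before recording; 120 paired 5 ms white-noise bursts 0.5 s apart over 30 min. N40 amplitude T:C ratio. Within-subjects random-order crossover with vehicle, ≥72 h apart; mean ± SEM, one-way ANOVA with Newman-Keuls test.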

Rattus norvegicus [28] = experiment: Plasma concentration Sprague-Dawley rat at 30 mg/kg; assay type: ADME, organism-based; parameters: dose 30 mg/kg; settings: in vivo; summary of the method: as §4
[29] = Oral bioavailability in dog at 1 umol/kg; assay type: ADME, organism-based, Canis lupus familiaris; settings: in vivo
[30] = Half life in monkey at 0.5 umol/kg, iv; assay type: ADME, organism-based, Macaca mulatta; settings: rhesus monkey, in vivo

Structure (SMILES): Cc1c(C(=O)N2CCCCC2)cc(-c2ccc(Cl)cc2)n1-c1ccc(S(N)(=O)=O)cc1
EC50 [1]: > 30 µM | Efficacy [2]: 11%

Structure (SMILES): CCCN(CCO)C(=O)c1cc(-c2ccc(Cl)cc2)n(-c2ccc(S(N)(=O)=O)cc2)c1C
EC50 [1]: 3.6 µM | Efficacy [2]: 11% | remaining at 0.5 h [3]: 58%

Structure (SMILES): CCOC(=O)c1cc(-c2ccc(Cl)cc2)n(-c2ccc(S(N)(=O)=O)cc2)c1C
remaining at 0.5 h [3]: 3%

Structure (SMILES): Cc1c(C(=O)CC(C)C)cc(-c2ccc(Cl)cc2)n1-c1ccc(S(N)(=O)=O)cc1
EC50 [1]: 3.9 µM | Efficacy [2]: 74% | remaining at 0.5 h [3]: 44%

Structure (SMILES): CCOC(=O)c1cc(-c2ccc(Br)cc2)n(-c2ccc(S(N)(=O)=O)cc2)c1C
EC50 [1]: 2.6 µM | Efficacy [2]: 20% | remaining at 0.5 h [3]: 2%

Structure (SMILES): Cc1c(C(=O)N(C)C(C)C)cc(-c2ccc(Cl)cc2)n1-c1ccc(S(N)(=O)=O)cc1
EC50 [1]: > 30 µM | Efficacy [2]: 8%

Structure (SMILES): Cc1c(C(=O)C2CC2)cc(-c2ccc(Cl)cc2)n1-c1ccc(S(N)(=O)=O)cc1
EC50 [1]: 4.9 µM | Efficacy [2]: 25% | remaining at 0.5 h [3]: 92%

Structure (SMILES): CCN(C)C(=O)c1cc(-c2ccc(Cl)cc2)n(-c2ccc(S(N)(=O)=O)cc2)c1C
EC50 [1]: > 30 µM | Efficacy [2]: 3%

Structure (SMILES): Cc1c(C(=O)N2CCOCC2)cc(-c2ccc(Cl)cc2)n1-c1ccc(S(N)(=O)=O)cc1
EC50 [1]: > 30 µM | Efficacy [2]: 5%

Structure (SMILES): Cc1c(C(=O)N2CCCC2)cc(-c2ccc(Cl)cc2)n1-c1ccc(S(N)(=O)=O)cc1
EC50 [1]: 9.4 µM | Efficacy [2]: 57% | remaining at 0.5 h [3]: 31%

Continued, in another order:

Cmax [4]: 17 ng/mL | half-life [5]: 1.3 h | Vd [6]: 4.6 L/kg | Activity [8]: inactive | clearance [10]: 18.3 mL/min/kg | clearance [11]: 41.7 mL/min/kg | Activity [12]: inactive | half-life [13]: 1.7 h | bioavailability [14]: 68% | Activity [16]: Active | Vd [17]: 2.8 L/kg | Cmax [19]: 41 ng/mL | Vd [20]: 1.7 L/kg | bioavailability [21]: 83% | remaining at 0.5 h [3]: 96% | Cmax [22]: 87 ng/mL | Cp (Rattus norvegicus [23]): 5000 ng/mL | clearance [25]: 35 mL/min/kg | Cp (Rattus norvegicus [26]): 1000 ng/mL | Cp (Rattus norvegicus [28]): 12400 ng/mL | bioavailability [29]: 55% | half-life [30]: 1 h
Structure (SMILES): CCC(=O)c1cc(-c2ccc(Cl)cc2)n(-c2ccc(S(N)(=O)=O)cc2)c1C
Drug uptake (Brain [7]): 140 ng/g | Activity (Oocyte [9]): Dose-dependent effect | Drug uptake (Brain [15]): 15 ng/g | Activity (Oocyte [18]): inactive | Activity (Oocyte [24]): Active | Drug uptake (Brain [27]): 2 ng/g | Activity (Mus musculus): Active

EC50 [1]: > 30 µM | Efficacy [2]: 5%
Structure (SMILES): Cc1c(C(=O)c2ccc(Cl)cc2)cc(-c2ccc(Cl)cc2)n1-c1ccc(S(N)(=O)=O)cc1

EC50 [1]: > 30 µM | Efficacy [2]: 7%
Structure (SMILES): Cc1ccc(C(=O)c2cc(-c3ccc(Cl)cc3)n(-c3ccc(S(N)(=O)=O)cc3)c2C)cc1

EC50 [1]: 10.5 µM | Efficacy [2]: 26% | remaining at 0.5 h [3]: 45%
Structure (SMILES): COc1ccc(F)cc1C(=O)c1cc(-c2ccc(Cl)cc2)n(-c2ccc(S(N)(=O)=O)cc2)c1C

EC50 [1]: > 30 µM | Efficacy [2]: 4%
Structure (SMILES): Cc1c(C(=O)N(C)C)cc(-c2ccc(Cl)cc2)n1-c1ccc(S(N)(=O)=O)cc1

EC50 [1]: > 30 µM | Efficacy [2]: 8%
Structure (SMILES): Cc1c(C(=O)O)cc(-c2ccc(Cl)cc2)n1-c1ccc(S(N)(=O)=O)cc1

EC50 [1]: 4.88 µM | Efficacy [2]: 9% | remaining at 0.5 h [3]: 38%
Structure (SMILES): Cc1cc(C(=O)c2cc(-c3ccc(Cl)cc3)n(-c3ccc(S(N)(=O)=O)cc3)c2C)ccc1Cl

remaining at 0.5 h [3]: 64%
Structure (SMILES): CC(=O)c1cc(-c2ccc(Cl)cc2)n(-c2ccc(S(N)(=O)=O)cc2)c1C
